SUMO HTRF inh – SUMOylation inhibition | P63279 | HTRF SUMOylation assay, SAE1/SAE2 + UBC9, in vitro | inhibition, % at 35 µM | hit rate 0.36% among 290,000 | AID 2006; in the data active = inhibition above about 50%, passing the limit was not always enough
GSTO1 inh – blocks human GSTO1 in RBBP9 counter-screen; hit rate 1.1% among 300,000; P78417; recombinant GSTO1, activity-based probe fluorescence polarization; inhibition, % at 5.96 µM;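 active = inhibition above the campaign mean inhibition plus 3 SD, cut at about 35% in these data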;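 also: 0% = GSTO1-1 with DMSO and 100% = wells lacking GSTO1-1 enzyme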
Apaf-1 inh – human Apaf-1 inhibition. O14727. reconstituted apoptosome caspase-3 activity, DEVD-Rh110 fluorescence. inhibition, % at 20 µM. hit rate 0.71% among 330,000; active = inhibition of at least 40% at 20 µM;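 also: plate controls were DMSO wells for no effect and DEVD-CHO caspase inhibitor wells for full effect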
Target sequence (O14727 whole entry, looked up): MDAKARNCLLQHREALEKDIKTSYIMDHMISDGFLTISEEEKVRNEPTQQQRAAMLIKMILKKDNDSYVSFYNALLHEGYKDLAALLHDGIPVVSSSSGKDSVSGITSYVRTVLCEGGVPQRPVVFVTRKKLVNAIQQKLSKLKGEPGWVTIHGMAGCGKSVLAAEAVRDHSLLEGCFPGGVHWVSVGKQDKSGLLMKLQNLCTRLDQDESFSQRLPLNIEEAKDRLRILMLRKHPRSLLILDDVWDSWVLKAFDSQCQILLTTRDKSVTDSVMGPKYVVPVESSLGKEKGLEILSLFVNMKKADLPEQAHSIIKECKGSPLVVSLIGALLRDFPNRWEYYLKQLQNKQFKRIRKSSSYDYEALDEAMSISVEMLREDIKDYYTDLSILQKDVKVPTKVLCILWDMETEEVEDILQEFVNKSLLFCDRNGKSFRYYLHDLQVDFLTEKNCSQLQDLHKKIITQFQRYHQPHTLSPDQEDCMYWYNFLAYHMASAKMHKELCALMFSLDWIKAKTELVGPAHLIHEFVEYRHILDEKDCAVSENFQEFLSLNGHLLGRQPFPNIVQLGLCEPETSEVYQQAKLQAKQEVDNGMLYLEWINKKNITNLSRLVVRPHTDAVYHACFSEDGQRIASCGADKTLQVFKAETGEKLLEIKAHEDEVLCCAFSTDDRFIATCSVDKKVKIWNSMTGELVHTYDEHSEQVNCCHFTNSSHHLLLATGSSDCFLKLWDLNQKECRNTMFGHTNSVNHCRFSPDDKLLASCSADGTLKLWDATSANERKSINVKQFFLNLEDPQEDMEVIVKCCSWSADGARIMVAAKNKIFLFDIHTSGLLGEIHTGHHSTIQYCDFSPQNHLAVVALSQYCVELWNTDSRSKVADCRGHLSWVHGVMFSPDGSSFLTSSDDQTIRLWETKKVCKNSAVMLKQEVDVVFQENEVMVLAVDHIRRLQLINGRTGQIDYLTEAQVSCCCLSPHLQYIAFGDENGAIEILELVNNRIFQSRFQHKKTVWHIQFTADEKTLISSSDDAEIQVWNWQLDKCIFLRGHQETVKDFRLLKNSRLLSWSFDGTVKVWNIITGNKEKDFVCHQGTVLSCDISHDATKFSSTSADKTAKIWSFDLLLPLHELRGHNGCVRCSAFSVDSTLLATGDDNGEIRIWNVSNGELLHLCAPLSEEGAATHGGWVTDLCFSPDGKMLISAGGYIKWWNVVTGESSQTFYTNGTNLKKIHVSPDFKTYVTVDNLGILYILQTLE
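Medium: Hepes buffer, pH 7.5 / System: biochemical Apaf-1 apoptosome reconstitution / Measured by: Rh110 fluorescence, excitation 480 nm, emission 540 nm / Times: compound with Apaf-1, dATP, procaspase-3 30 min, then 50 min reaction, room temperature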
HKDC1 inh – inhibitors of human hexokinase HKDC1 | Q2TB90 | recombinant HKDC1, G6PDH/diaphorase resazurin coupled fluorescence | inhibition, % at 20 µM | hit rate 0.16% among 340,000 | AID 493160;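 active = inhibition above about 35% when tested at 20 µM, limit read from the data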;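 also: plate controls were DMSO wells with enzyme for no effect and DMSO wells lacking enzyme for full effect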
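Material – in-house recombinant HK5 (HKDC1) enzyme · Quantity – HKDC1 at 5 µg/mL · Buffer or medium – pH 8.0 Tris buffer with 10 mM MgCl2 · Reagent – glucose with 1 mM ATP · Dosing – single 20 µM dose · Times – reaction time 90 min, room temperature, protected from light · Technique – resorufin fluorescence at 613 nm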
Redox H2O2 prof – compounds producing H2O2 with reducing agent – biochemical, NIH compound library profiling, artefact control for MLSCN library redox annotation, primary screen; DTT-dependent redox cycling H2O2, phenol red/HRP absorbance; 100% = 100 µM peroxide control, 0% = buffer; activation, % at 10 µM; hit rate 0.03% among 200,000; AID 878;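 active = activation of at least 50% relative to the plate's high and low controls in the primary single-dose screen; inactive = activation below 50%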;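 also: compound incubated with DTT at 0.8 mM final as the reducing agent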
Active calls of the source: *; nt = no result shown. Only some compounds are listed: those with a hit (about 1.4% of all), similar ones and a draw of the others.

SMILES	SUMO HTRF inh	GSTO1 inh	Apaf-1 inh	HKDC1 inh	Redox H2O2 prof
Cc1ccc(S(=O)(=O)CNC(=S)c2cccc(Cl)c2)cc1	6	38*	11	1	0
CN(C1=C(NC(=O)c2ccc(Cl)cc2)C(=O)c2ccccc2C1=O)c1ccccc1	-11	43*	34	12	1
COc1ccc(NS(=O)(=O)c2ccc(O)c(C(=O)OCC(=O)NC(C)C3CC4CCC3C4)c2)cc1 (configuration not stated)	-27	-15	10	5	-2
CCN1CCN(Cc2ccc(NC(=O)c3cc(NC(=O)c4ccno4)cc(OC)c3)cc2C(F)(F)F)CC1	8	-8	15	-2	nt
CC(C)CC(=O)c1c[nH]c(C(=O)NCc2ccc(F)cc2)c1	14	2	8	-6	nt
CCOC(=O)/C(C#N)=C/c1cc2ccccc2nc1N1CCOCC1	-11	0	-9	-12	0
O=C(O)/C(=C\c1ccc(Cl)c([N+](=O)[O-])c1)c1ccc(S(=O)(=O)N2CCCC2)s1	nt	nt	3	7	nt
C#CCOCCOCCOCCNc1nc(N2CCN(C(=O)CCCCCCCCCCNC(=O)[C@H]([C@@H](C)CC)n3cc(CCCCN=C(N)N)nn3)CC2)nc(N2CCN(C(=O)CCCCCCCCCCNC(=O)[C@H](CO)n3cc(CCCCCN)nn3)CC2)n1	nt	-7	85*	6	nt
Cc1cc(NC(=O)CSCC(=O)N(C)Cc2ccc(Cl)cc2Cl)no1	nt	9	29	1	nt
O=C(NCCCN1CCOCC1)c1ccccc1	11	6	-7	0	0
N#Cc1c2ccc(OCC(N)=O)cc2n2ccccc12	62*	18	15	11	0
CC(=O)c1ccc(OC(=O)C2CSC3(C)CCC(=O)N23)cc1 (configuration not stated)	nt	nt	3	-3	nt
CCOCC(=O)OCC(=O)NC12CC3CC(CC(C3)C1)C2	3	-3	8	-6	-2
O=C1CSC2=NCN(c3ccc4c(c3)OCO4)CN12	10	11	2	-3	2
Cc1cc(C(=O)OCC(=O)Nc2c(Cl)cccc2C(F)(F)F)c(C)o1	nt	1	4	-1	nt
Cc1ccc(C(C[N+](=O)[O-])c2c(-c3ccccc3O)[nH][nH]c2=O)cc1 (configuration not stated)	1	35*	32	4	0
COc1ccc(CNC(=S)NCc2ccc(Cl)cc2)cc1OC	-18	6	-2	-1	nt
CC[C@H](C)[C@@H]1NC(=O)c2cc([N+](=O)[O-])cc(I)c2NCC[C@@H](C(N)=O)NC(=O)[C@H](CCCN=C(N)N)NC1=O	0	6	26	6	0
Cc1nnc(NC(=O)CSc2ccc(-c3ccco3)nn2)s1	44	54*	-4	5	0
COc1cccc([C@@H]2CC=C(C(=O)O)[C@H](c3ccc(Br)cc3)N2S(=O)(=O)c2ccc(C)cc2)c1	nt	nt	15	3	nt
O=C(O)CCc1ccc(-c2ccc(Br)cc2)n1-c1cccc(O)c1	-2	35*	4	2	nt
Cc1cnc2c(c1)C(=O)c1ccccc1-2	12	1	4	-6	nt
CCCN(Cc1ccc(C)cc1)C(=O)c1ccc(CNS(=O)(=O)c2ccc(C(C)=O)cc2)cc1	nt	nt	20	0	nt
NC(N)=N/N=C/c1ccc(OCc2ccccc2Cl)cc1	-7	0	43*	7	1
COc1ccc(Cc2n[nH]c(=S)n2NC(=O)Nc2ccc(Cl)c(Cl)c2)cc1	97*	-7	21	1	nt
SMILES	SUMO HTRF inh	GSTO1 inh	Apaf-1 inh	HKDC1 inh	Redox H2O2 prof
O=C(COc1ccc(F)cc1)NCCNC(=O)COc1ccc(F)cc1	nt	nt	3	-5	nt
COc1cc(C(=O)N/N=C/c2cc([N+](=O)[O-])cs2)cc(OC)c1OC	68*	-2	-3	-8	-1
O=C1c2cc(Br)ccc2OC2C=CC=CC12 (configuration not stated)	nt	nt	18	10	nt
O=C1CCCN1C(=O)CSc1ccc2ccccc2n1	nt	nt	-9	7	nt
Cc1ccccc1NC(=O)c1ccc(N/N=C/c2ccccc2O)c([N+](=O)[O-])c1	57*	-2	-2	-6	-3
CSc1ccc(CN(C)C(=O)c2cc(S(=O)(=O)NCc3ccccc3)ccc2C)cc1	nt	7	18	1	nt
O=C(OCc1ccccc1)Oc1cncc(C(=O)O)c1	-5	35*	-6	-8	0
COc1ccc(Cc2cc(NCc3ccccc3)c3ncn(C(C)C)c3c2)cc1	nt	nt	35	5	nt
Nc1ccc(O)c2ccccc12	nt	62*	68*	nt	nt
Cc1occc1-c1nnc(SCC(=O)c2ccc(F)cc2)o1	9	36*	16	-5	0
CC[C@H](C)[C@@H](C(=O)NCCCCCCCCCCC(=O)N1CCN(C(=O)OC(C)(C)C)CC1)n1cc(CCCCN=C(NC(=O)OC(C)(C)C)NC(=O)OC(C)(C)C)nn1	nt	9	56*	nt	nt
O=C1/C(=C/c2ccco2)SC(=S)N1C1CCS(=O)(=O)C1 (configuration not stated)	61*	26	20	-3	-1
CNc1ccccc1	nt	nt	-11	0	nt
Cc1nn(CC(=O)N2CCN(c3ccccc3)CC2)c(=O)c2cccn12	-8	2	3	-2	nt
CC(=O)Nc1ccc(S(=O)(=O)Oc2cccc(/C=C3\SC(N)=NC3=O)c2)cc1	50*	-46	3	15	0
Cc1cccc(CNc2ncnc3ccc(-c4ccc5c(c4)OCCO5)cc23)c1	nt	nt	42*	-10	nt
CCc1nnc(NC(=O)CSc2nnc(COc3cccc(C)c3)o2)s1	-6	35*	7	-1	1
O=C(O)c1ccccc1/C=N/NC(=O)c1cc(-c2ccco2)nc2ccccc12	78*	30	14	13	nt
O=c1cc(CSc2ccc(Cl)cc2)nc(N2CCCCC2)[nH]1	20	0	18	-1	2
Oc1c(Cl)cc(Cl)cc1Sc1cc(Cl)cc(Cl)c1O	92*	57*	19	nt	-1
CCn1c(-c2ccccc2Cl)nn(CC(=O)NCCc2ccccc2)c1=S	22	-3	-8	6	0
CC(NS(=O)(=O)c1cccc(Cl)c1)C(=O)N(C)C1CCN(C)CC1 (configuration not stated)	11	2	-12	-10	-1
CCc1ccc(C(=O)CSc2nc3cc(S(=O)(=O)N4CCOCC4)ccc3n2CC)cc1	-25	36*	16	16	1
CCOC(=O)C1CCN(S(=O)(=O)c2ccc(OC)c(C(=O)N3CCCCCC3)c2)CC1	17	-1	2	-9	nt
C/C(=N\NC(=O)CSCc1ccccc1Br)c1cccc([N+](=O)[O-])c1	-12	-1	-13	1	2
O=C(/C=C/c1ccccc1)C1C(=O)c2ccccc2C1=O	59*	-26	21	-6	0
O=C1CC(=O)N(Cc2ccco2)C(=S)N1	83*	-48	7	17	0
